ChEMBL document CHEMBL3352649, “2,2'-Dihydroxybenzophenones and their carbonyl N-analogues as inhibitor scaffolds for MDR-involved human glutathione transferase isoenzyme A1-1” (Bioorg Med Chem, 2014)

Columns and labels:
[1] = molecular target: T1, Glutathione S-transferase A1 (Homo sapiens, UniProt P08263); assay: Inhibition of human GSTA1 activity assessed as conjugation between CDNB and GSH
T1 sequence (P08263 whole entry): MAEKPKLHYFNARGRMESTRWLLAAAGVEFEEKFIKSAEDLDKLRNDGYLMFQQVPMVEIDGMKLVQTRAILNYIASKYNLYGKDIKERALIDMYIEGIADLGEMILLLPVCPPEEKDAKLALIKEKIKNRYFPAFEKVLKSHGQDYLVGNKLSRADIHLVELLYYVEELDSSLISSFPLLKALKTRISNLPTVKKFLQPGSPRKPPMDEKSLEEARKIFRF

[2] = molecular target: T1, Glutathione S-transferase A1; assay: Mixed-type inhibition of human GSTA1 activity by double reciprocal Lineweaver-Burk graph
[3] = molecular target: T2, Glutathione S-transferase A1 (Homo sapiens) (UniProt P08263); assay: Inhibition of human GSTA1 activity assessed as conjugation between CDNB and GSH at 25 uM
T2 sequence (whole entry): T1 sequence (P08263 whole entry)
Summary of the method: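 1 mL of 100 mM potassium phosphate pH 6.5, 0.75 µmol GSH, 25 nmol compound (from 5 mM DMSO stock), enzyme; 1 min at 25 °C, then 0.3 µmol CDNB. Read at 340 nm. Remaining activity is relative to a 5 µL DMSO replacement, mean of three assays.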

IC50 [1] | Ki [2] | inhibition [3] | Compound
240 nM | 360 nM | 87.7% | O=C(c1ccccc1O)c1cc(Br)ccc1O
 |  | 0% | O=C(c1ccccc1O)c1ccccc1O
